MIC data for three compounds are collected here from ChEMBL document CHEMBL1146509, “Periconicins, two new fusicoccane diterpenes produced by an endophytic fungus Periconia sp. with antibacterial activity” (2004).

Values after ≈ are worked out from the molar mass of the structure shown.

The test system of assay [1] is Bacillus subtilis. Kind of assay: Antibacterial activity against Bacillus subtilis ATCC 6633 after 24 hrs by twofold microtiter broth dilution method. It counts as functional. In a few lines:
(§1)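 Two-fold serial dilutions in DMSO added to standard methods (SM) broth in 96-well plates, final 0.5% DMSO; wells inoculated from overnight culture at 10^5 CFU/mL; incubated 37 °C for 24 h; MIC taken as lowest concentration with no visible growth. Strains from ATCC or Institute for Fermentation, Osaka stock collections.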
In general terms: Dilution methods test growth across graded concentrations, often in twofold steps.

Assay [2] concerns Staphylococcus aureus. Kind of assay: Antibacterial activity against Staphylococcus aureus ATCC 6538p after 24 hrs by twofold microtiter broth dilution method. Type of assay: functional. In a few lines: as §1
Assay [3] concerns Staphylococcus epidermidis. Kind of assay: Antibacterial activity against Staphylococcus epidermidis ATCC 12228 after 24 hrs by twofold microtiter broth dilution method. Type of assay: functional. In a few lines:
as §1

Assay [4] has as its system Micrococcus luteus. Kind of assay: Antibacterial activity against Micrococcus luteus IFO 12708 after 24 hrs by twofold microtiter broth dilution method. It counts as functional. In outline: as §1
The test system of assay [5] is Klebsiella pneumoniae. Kind of assay: Antibacterial activity against Klebsiella pneumoniae IFO 13541 after 24 hrs by twofold microtiter broth dilution method. Type of assay: functional. In a few lines: as §1
The subject of assay [6] is Proteus vulgaris. Kind of assay: Antibacterial activity against Proteus vulgaris ATCC 3851 after 24 hrs by twofold microtiter broth dilution method. Type of assay: functional. In a few lines: as §1
Assay [7] deals with Salmonella typhimurium. In words: Antibacterial activity against Salmonella typhimurium ATCC 14028 after 24 hrs by twofold microtiter broth dilution method. It counts as functional, Salmonella enterica subsp. enterica serovar Typhimurium. In outline:
as §1

In assay [8] the test system is Escherichia coli. In words: Antibacterial activity against Escherichia coli ATCC 25922 after 24 hrs by twofold microtiter broth dilution method. Type of assay: functional. In a few lines: as §1
Where [9] appears, read: Salmonella enterica, ATCC 14028, 24 h.

The term MIC denotes the least concentration at which growth counts as inhibited. A high value points to a less susceptible organism. As for `CC(C)C1=C2C/C=C(/C=O)[C@@H]3C(=O)[C@@H](O)[C@@H](C)[C@H]3C[C@]2(C)CC1` [PERICONICIN A], the MIC in assay [1] (ATCC 6633, 24 h) was 3.12 µg/mL (≈ 9.86 µM); in assay [2] it was 12.5 µg/mL (≈ 39.5 µM); in assay [3] (ATCC 12228, 24 h), 12.5 µg/mL (≈ 39.5 µM); in assay [4] (IFO 12708, 24 h), 25 µg/mL (≈ 79 µM); in assay [5] (IFO 13541, 24 h) it was 3.12 µg/mL (≈ 9.86 µM); in assay [6] (ATCC 3851, 24 h), 6.25 µg/mL (≈ 19.8 µM). The minimum inhibitory concentration (MIC) in assay [7] (setting [9]) came out at 6.25 µg/mL (≈ 19.8 µM); in assay [8] (ATCC 25922, 24 h), 100 µg/mL (≈ 316 µM).

Take `CC(CO)C1=C2C/C=C(/C=O)[C@@H]3C(=O)[C@@H](O)[C@@H](C)[C@H]3C[C@]2(C)CC1` (some centres undefined) [PERICONICIN B]: the MIC was 25 µg/mL (≈ 75.2 µM) in assay [1] (ATCC 6633, 24 h); 50 µg/mL (≈ 150 µM) in assay [2]; 100 µg/mL (≈ 301 µM) in assay [3] (ATCC 12228, 24 h); over 100 µg/mL in assay [4] (IFO 12708, 24 h); 25 µg/mL (≈ 75.2 µM) in assay [5] (IFO 13541, 24 h); 50 µg/mL (≈ 150 µM) in assay [6] (ATCC 3851, 24 h). The MIC is 50 µg/mL (≈ 150 µM) in assay [7] (setting [9]) and over 100 µg/mL in assay [8] (ATCC 25922, 24 h).

On to GENTAMICIN, for which the MIC in assay [1] came out at 3.12 µg/mL; in assay [2] it was 3.12 µg/mL; in assay [3], 3.12 µg/mL; in assay [4], 6.25 µg/mL; in assay [5], 12.5 µg/mL; in assay [6], 6.25 µg/mL. Further, the MIC in assay [7] (Salmonella enterica subsp. enterica serovar Typhimurium) is 3.12 µg/mL; in assay [8] it was 1.56 µg/mL.
